Data from ChEMBL document CHEMBL1142699 (J Med Chem, 2005).
Numbered stars: 1 amine (or outer) side, 2 acyl side, 3 side chain; on linkers, the order of the positions; unused ones are H or OH. Square brackets hold non-standard residues; d marks the D form. Peptide text beside a SMILES is read from it. * marks the point of attachment. X1 = N[C@@H](Cc1ccccc1)CN(CC(=O)[*:2])[*:1]; Phe(4-F) = N[C@@H](Cc1ccc(F)cc1)C(=O)O; N(NH2)2 = NN(N)*; NHNH2 = NN*

Columns and labels:
[1] = molecular target: Nociceptin receptor (Mus musculus) (UniProt P35377); assay: Inhibition of electrically evoked contraction of mouse vas deferens; Effect evident only in some tissues; format: functional; details: filed as agonist
Sequence of Nociceptin receptor (Mus musculus) (P35377 whole entry): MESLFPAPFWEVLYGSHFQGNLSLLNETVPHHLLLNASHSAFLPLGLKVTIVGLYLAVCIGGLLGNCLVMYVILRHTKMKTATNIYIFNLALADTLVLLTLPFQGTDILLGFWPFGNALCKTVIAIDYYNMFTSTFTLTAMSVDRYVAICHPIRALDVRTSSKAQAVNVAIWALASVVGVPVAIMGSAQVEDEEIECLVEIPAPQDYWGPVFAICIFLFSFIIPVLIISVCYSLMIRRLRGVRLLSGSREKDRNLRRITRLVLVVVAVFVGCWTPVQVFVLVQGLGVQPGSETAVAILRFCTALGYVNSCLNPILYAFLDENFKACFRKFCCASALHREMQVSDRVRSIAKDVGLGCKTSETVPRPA

[2] = molecular target: Nociceptin receptor (Cavia porcellus) (UniProt P47748); assay: Maximal inhibition of electrically evoked contraction of guinea pig ileum; Effect evident only in some tissues; format: functional, tissue-based; details: filed as agonist
Sequence of Nociceptin receptor (Cavia porcellus) (P47748 whole entry): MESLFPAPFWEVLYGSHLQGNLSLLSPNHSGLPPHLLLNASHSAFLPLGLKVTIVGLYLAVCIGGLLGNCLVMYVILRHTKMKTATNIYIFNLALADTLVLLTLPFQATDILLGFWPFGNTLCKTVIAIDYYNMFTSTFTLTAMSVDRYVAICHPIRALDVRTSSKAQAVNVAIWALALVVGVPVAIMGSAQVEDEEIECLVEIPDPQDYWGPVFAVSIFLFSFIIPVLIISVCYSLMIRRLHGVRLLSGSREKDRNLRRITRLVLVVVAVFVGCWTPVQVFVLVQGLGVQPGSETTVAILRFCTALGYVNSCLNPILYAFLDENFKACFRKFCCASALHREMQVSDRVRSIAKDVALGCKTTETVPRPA

[3] = molecular target: Nociceptin receptor (Mus musculus) (UniProt P35377); assay: Antagonistic potency against N/OFQ in electrically evoked contraction of mouse vas deferens at 0.1 uM; format: functional, tissue-based
In short: (§1)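 Male Swiss mice (25-30 g). Vas deferens in 5 mL baths of Mg2+-free Krebs at 33 °C, 0.3 g tension, field-stimulated with supramaximal 1 ms pulses at 0.05 Hz, isotonic recording.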

[4] = molecular target: Nociceptin receptor (Cavia porcellus) (UniProt P47748); assay: Inhibition of electrically evoked contraction of guinea pig ileum; Effect evident only in some tissues; format: functional, tissue-based; details: filed as agonist
[5] = molecular target: Nociceptin receptor (Mus musculus) (UniProt P35377); assay: Maximal inhibition of electrically evoked contraction of mouse vas deferens; Effect evident only in some tissues; format: functional; details: filed as agonist
[6] = molecular target: Nociceptin receptor (Cavia porcellus, UniProt P47748); assay: Inhibition of electrically evoked contraction of guinea pig ileum; format: functional, tissue-based
Sequence of Nociceptin receptor (Cavia porcellus, UniProt P47748) (P47748 whole entry): as above
In short: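 Guinea pig ileum from albino animals (250-300 g), in Krebs at 37 °C under 0.3 g resting tension. Field-stimulated with 1 ms supramaximal pulses at 0.05 Hz; twitches recorded isotonically. After ~1 h equilibration, cumulative concentration-response curves in 0.5 log steps. […] 5-8 experiments.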

[7] = molecular target: Nociceptin receptor (Mus musculus, UniProt P35377); assay: Inhibition of electrically evoked contraction of mouse vas deferens; format: functional
Sequence of Nociceptin receptor (Mus musculus, UniProt P35377) (P35377 whole entry): as the sequence (P35377 whole entry) above
In short: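 Vas deferens from male Swiss mice (25-30 g), in Mg2+-free Krebs at 33 °C under 0.3 g resting tension. Field-stimulated with 1 ms supramaximal pulses at 0.05 Hz; twitches recorded isotonically. After ~1 h equilibration, cumulative concentration-response curves in 0.5 log steps. […] 5-8 experiments.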

[8] = molecular target: Nociceptin receptor (Mus musculus) (UniProt P35377); assay: Maximal inhibition of electrically evoked contraction of mouse vas deferens; format: functional, tissue-based
[9] = molecular target: Nociceptin receptor (Cavia porcellus) (UniProt P47748); assay: Maximal inhibition of electrically evoked contraction of guinea pig ileum; format: functional, tissue-based
[10] = molecular target: Nociceptin receptor (Cavia porcellus) (UniProt P47748); assay: Antagonistic potency against N/OFQ in electrically evoked contractions of guinea pig ileum at 1 uM; format: functional, tissue-based
[11] = molecular target: Nociceptin receptor (Mus musculus) (UniProt P35377); assay: Antagonistic potency against N/OFQ in electrically evoked contraction of mouse vas deferens at 1 uM; format: functional, tissue-based; in short: as §1
[12] = molecular target: T1, Nociceptin receptor (Homo sapiens, UniProt P41146); assay: Agonist potency against GTPgammaS binding in CHO cell membranes expressing the human NOP receptor (CHOhNOP)
T1 sequence (P41146 whole entry): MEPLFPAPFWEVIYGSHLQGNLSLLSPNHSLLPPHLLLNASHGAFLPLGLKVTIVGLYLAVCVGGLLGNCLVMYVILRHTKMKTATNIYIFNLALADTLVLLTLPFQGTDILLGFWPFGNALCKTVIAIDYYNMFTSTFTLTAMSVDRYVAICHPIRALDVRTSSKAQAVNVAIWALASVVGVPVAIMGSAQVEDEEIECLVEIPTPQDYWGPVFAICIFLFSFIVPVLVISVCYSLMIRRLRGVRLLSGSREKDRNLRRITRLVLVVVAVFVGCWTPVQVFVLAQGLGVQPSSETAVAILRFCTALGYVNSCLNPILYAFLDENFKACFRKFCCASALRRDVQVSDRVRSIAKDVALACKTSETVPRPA

[13] = molecular target: T1, Nociceptin receptor; assay: Receptor binding affinity for recombinant human N/OFQ peptide receptor (NOP) expressed in chinese hamster ovary cells; format: cell-based, CHO
[14] = molecular target: T1, Nociceptin receptor; assay: Inhibition of forskolin stimulated cAMP levels in CHO cells expressing the human NOP receptor (CHOhNOP)

C[C@H](NC(=O)CNC(=O)[C@@H](NC(=O)[C@H](Cc1ccc(F)cc1)NC(=O)CNC(=O)CNC(=O)CNCc1ccccc1)[C@@H](C)O)C(=O)N[C@@H](CCCN=C(N)N)C(=O)N[C@@H](CCCCN)C(=O)N[C@@H](CO)C(=O)N[C@@H](C)C(=O)N[C@@H](CCCN=C(N)N)C(=O)N[C@@H](CCCCN)C(=O)N[C@@H](CCCN=C(N)N)C(=O)N[C@@H](CCCCN)C(=O)N[C@@H](CC(N)=O)C(=O)N[C@@H](CCC(=O)N(N)N)C(=O)NN
Activity [1]: Agonist
Emax [2]: Agonist
pKb [3]: 7.97
pKb ([3]; Cavia porcellus): 7.82
Log EC50 [4]: Agonist
Emax [5]: Agonist

CC(C)C[C@H](NC(=O)[C@H](CCCCN)NC(=O)[C@H](CCCN=C(N)N)NC(=O)[C@H](C)NC(=O)[C@H](CO)NC(=O)[C@H](CCCCN)NC(=O)[C@H](CCCN=C(N)N)NC(=O)[C@H](C)NC(=O)CNC(=O)[C@@H](NC(=O)[C@H](Cc1ccccc1)NC(=O)CNC(=O)CNC(=O)[C@@H](N)Cc1ccccc1)[C@@H](C)O)C(=O)N[C@@H](C)C(=O)N[C@@H](CC(N)=O)C(=O)N[C@@H](CCC(N)=O)C(=O)O [NOCICEPTIN]
EC50 [6]: 5.25 nM
EC50 [7]: 5.37 nM

C[C@H](NC(=O)CNC(=O)[C@@H](NC(=O)[C@H](Cc1ccccc1)NC(=O)CNC(=O)CNC(=O)[C@@H](N)Cc1ccccc1)[C@@H](C)O)C(=O)N[C@@H](CCCN=C(N)N)C(=O)N[C@@H](CCCCN)C(=O)N[C@@H](CO)C(=O)N[C@@H](C)C(=O)N[C@@H](CCCN=C(N)N)C(=O)N[C@@H](CCCCN)C(=O)N[C@@H](CCCN=C(N)N)C(=O)N[C@@H](CCCCN)C(=O)N[C@@H](CC(N)=O)C(=O)N[C@@H](CCC(=O)N(N)N)C(=O)NN
Emax [8]: 95%
Emax [9]: 52%

C[C@H](NC(=O)CNC(=O)[C@@H](NC(=O)[C@H](Cc1ccc(F)cc1)NC(=O)CNC(=O)CNC[C@@H](N)Cc1ccccc1)[C@@H](C)O)C(=O)N[C@@H](CCCN=C(N)N)C(=O)N[C@@H](CCCCN)C(=O)N[C@@H](CO)C(=O)N[C@@H](C)C(=O)N[C@@H](CCCN=C(N)N)C(=O)N[C@@H](CCCCN)C(=O)N[C@@H](CCCN=C(N)N)C(=O)N[C@@H](CCCCN)C(=O)N[C@@H](CC(N)=O)C(=O)N[C@@H](CCC(=O)N(N)N)C(=O)NN (H-[X1]G[Phe(4-F)]TGARKSARKRKNE(N(NH2)2)-NHNH2)
Emax [2]: Agonist
pKb [3]: 9.2
pKb ([3]; Cavia porcellus): 8.48
Emax [8]: 53%
Log EC50 [4]: Agonist

CC(C)C[C@H](NC(=O)[C@H](CCCCN)NC(=O)[C@H](CCCN=C(N)N)NC(=O)[C@H](C)NC(=O)[C@H](CO)NC(=O)[C@H](CCCCN)NC(=O)[C@H](CCCN=C(N)N)NC(=O)[C@H](C)NC(=O)CNC(=O)[C@@H](NC(=O)[C@H](Cc1ccccc1)NC(=O)CNC(=O)CNC[C@@H](N)Cc1ccccc1)[C@@H](C)O)C(=O)N[C@@H](C)C(=O)N[C@@H](CC(N)=O)C(=O)N[C@@H](CCC(N)=O)C(N)=O (H-[X1]GFTGARKSARKLANQ-NH2)
pKb [10]: 6.65
Activity [1]: Agonist
Emax [2]: Agonist
pKb [11]: 7.17
Log EC50 [4]: Agonist
EC50 [12]: 5.25 nM
Emax [5]: Agonist
Ki [13]: 0.129 nM
EC50 [14]: 0.759 nM

CC(C)C[C@H](NC(=O)[C@H](CCCCN)NC(=O)[C@H](CCCN=C(N)N)NC(=O)[C@H](C)NC(=O)[C@H](CO)NC(=O)[C@H](CCCCN)NC(=O)[C@H](CCCN=C(N)N)NC(=O)[C@H](C)NC(=O)CNC(=O)[C@@H](NC(=O)[C@H](Cc1ccc(F)cc1)NC(=O)CNC(=O)CNC(=O)CNCc1ccccc1)[C@@H](C)O)C(=O)N[C@@H](C)C(=O)N[C@@H](CC(N)=O)C(=O)N[C@@H](CCC(N)=O)C(N)=O
pKb [10]: 7.16
Activity [1]: Agonist
Emax [2]: Agonist
pKb [11]: 6.61
Log EC50 [4]: Agonist
Emax [5]: Agonist

C[C@H](NC(=O)CNC(=O)[C@@H](NC(=O)[C@H](Cc1ccccc1)NC(=O)CNC(=O)CNC(=O)[C@@H](N)Cc1ccccc1)[C@@H](C)O)C(=O)N[C@@H](CCCN=C(N)N)C(=O)N[C@@H](CCCCN)C(=O)N[C@@H](CO)C(=O)N[C@@H](C)C(=O)N[C@@H](CCCN=C(N)N)C(=O)N[C@@H](CCCCN)C(=O)N[C@@H](CCCN=C(N)N)C(=O)N[C@@H](CCCCN)C(=O)N[C@@H](CC(N)=O)C(=O)N[C@@H](CCC(N)=O)C(N)=O
EC50 [6]: 1.12 nM
Ki [13]: 0.00692 nM
EC50 [7]: 0.759 nM
EC50 [14]: 0.1 nM
